These results are taken from ChEMBL document CHEMBL3259806, “Design, synthesis and biological evaluation of novel tripeptidyl epoxyketone derivatives constructed from β-amino acid as proteasome inhibitors” (Bioorg Med Chem, 2014).

The target of assay [1] is 26S proteasome (Homo sapiens) (UniProt Q99460+P49721+P20618+P28074+P28062+P28065+P28072+O00487+P25786+P25787+P25788+P25789+P28066+P60900+O14818+Q8TAA3+P40306+A5LHX3+P49720+P28070+Q99436+Q16186+P35998+P62191+P43686+P62333+P17980+P62195+Q13200+O43242+O00232+O00231+Q15008+P51665+Q9UNM6+P55036+P48556+P60896). Kind of assay: Inhibition of chymotrypsin-like enzyme activity of purified human 20S proteasome using Suc-Leu-Leu-Val-Tyr-AMC as substrate at 1 ug/ml by fluorescence method. The format is protein-complex assay. In outline:
(§1)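 Purified human 20S proteasome preincubated with compound for 15 min. Fluorogenic substrate Suc-Leu-Leu-Val-Tyr-AMC (50 µM) then added to read chymotrypsin-like activity.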

Assay [2] concerns RPMI-8226. The experiment in a line: Induction of apoptosis human RPMI8226 cells assessed as PARP cleavage at 100 nM after 12 hrs by Western blot analysis. It is filed as functional, cell-based. In outline:
(§2)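 RPMI 8226 cells in 6-well plates exposed to compounds for 12 h; DMSO as vehicle control. Cells rinsed twice in ice-cold PBS and lysed in 1× SDS loading buffer. Lysates run on 10% SDS–PAGE and transferred to PVDF. Blocked 1 h in 5% milk, primary antibodies 2 h, secondary 1 h, ECL detection. Probed for poly-ubiquitin, PARP, cleaved PARP, β-actin.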
A general note: A western blot detects proteins with antibodies after separation by electrophoresis.

Assay [3] deals with RPMI-8226. The experiment in a line: Induction of apoptosis human RPMI8226 cells assessed as accumulation of poly-ubiquitin at 100 nM after 12 hrs by Western blot analysis. It is filed as functional, cell-based. Put shortly: as §2
The subject of assay [4] is RPMI-8226. The experiment in a line: Cytotoxic activity against human RPMI8226 cells after 72 hrs by MTS assay. The format is functional, cell-based. Conditions: RPMI-8226, 72 h. In outline: (§3)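 100 µL cell suspension (10⁴ cells/well) seeded in 96-well plates; compound exposure 72 h, then MTS at 0.5 mg/mL final for 2–4 h. Absorbance read at 490 nm with 690 nm background subtraction. Growth inhibitory ratio = (A_control − A_sample)/A_control.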

The nature of assay [5]: Cytotoxic activity against human NCI-H929 cells after 72 hrs by MTS assay. The format is functional, cell-based. Conditions: NCI-H929, 72 h. In outline: as §3
A general note: Tetrazolium assays rely on reduction of a dye to a coloured formazan, in cell work by metabolically active cells.

Assay [6] deals with 26S proteasome. The experiment in a line: Inhibition of chymotrypsin-like enzyme activity of purified human 20S proteasome using Suc-Leu-Leu-Val-Tyr-AMC as substrate by fluorescence method. It is filed as protein-complex assay. Put shortly:
as §1

Each structure is given as a SMILES string. Activity calls are given as the source filed them. No cut-off for these calls is given here.

As to `CC(C)C[C@H](NC(=O)c1ccccc1)C(=O)NC(CC(=O)N[C@@H](CC(C)C)C(=O)[C@@]1(C)CO1)c1ccccc1` (some centres undefined), the inhibition in assay [1] was determined as 6.42%.

For the compound `CC(C)C[C@H](NC(=O)CC(NC(=O)[C@H](Cc1ccccc1)NC(=O)c1ccc(F)cc1)c1ccccc1)C(=O)[C@@]1(C)CO1` (some centres undefined), in assay [1], the inhibition came to 0.37%.

`COc1ccc(C(=O)N[C@@H](Cc2ccccc2)C(=O)NC(CC(=O)N[C@@H](CC(C)C)C(=O)[C@@]2(C)CO2)c2ccccc2)cc1` (some centres undefined) yielded an inhibition in assay [1] of 0.3%. The outcome in assay [2] and in assay [3] was inactive.

`CC(C)C[C@H](NC(=O)c1cccnc1)C(=O)NC(CC(=O)N[C@@H](Cc1ccccc1)C(=O)[C@@]1(C)CO1)c1ccccc1` (some centres undefined) came in with an inhibition in assay [1] of 3.16%.

For `CC(C)C[C@H](NC(=O)c1cnccn1)C(=O)NC(CC(=O)N[C@@H](CC(C)C)C(=O)[C@@]1(C)CO1)c1ccccc1` (some centres undefined), the inhibition in assay [1] turned out to be 9.01%.

Consider `CC(C)C[C@H](NC(=O)[C@H](Cc1ccccc1)NC(=O)CC(NC(=O)c1ccco1)c1ccccc1)C(=O)[C@@]1(C)CO1` (some centres undefined), for which the inhibition in assay [1] came to 42.3%.

In assay [1], `CC(C)C[C@H](NC(=O)[C@H](Cc1ccccc1)NC(=O)CC(NC(=O)c1cnccn1)c1ccccc1)C(=O)[C@@]1(C)CO1` (some centres undefined) registered an inhibition of 48.6%.

As to `CC(C)C[C@H](NC(=O)[C@H](Cc1ccccc1)NC(=O)CC(NC(=O)c1cccnc1)c1ccccc1)C(=O)[C@@]1(C)CO1` (some centres undefined), the IC50 was 4730 nM in assay [4], 8700 nM in assay [5] and 340 nM in assay [6]. In assay [1], this compound came in with an inhibition of 85.8%.

Compound `CC(C)C[C@H](NC(=O)CC(NC(=O)[C@H](Cc1ccccc1)NC(=O)c1cnccn1)c1ccccc1)C(=O)[C@@]1(C)CO1` (some centres undefined) returned an inhibition in assay [1] of 1.51%.

For the compound `CC(C)C[C@H](NC(=O)[C@H](Cc1ccccc1)NC(=O)CC(NC(=O)c1ccc(-c2ccccc2)cc1)c1ccccc1)C(=O)[C@@]1(C)CO1` (some centres undefined), the inhibition in assay [1] was found to be 47.3%.

Consider `COc1ccc(C(=O)NC(CC(=O)N[C@@H](Cc2ccccc2)C(=O)N[C@@H](CC(C)C)C(=O)[C@@]2(C)CO2)c2ccccc2)cc1` (some centres undefined), for which the values for the 50% inhibitory concentration (IC50) in assay [4], in assay [5] and in assay [6] were 1160 nM, 1350 nM and 340 nM, respectively. Moreover, the inhibition in assay [1] is 84.1%.

As for `CC(C)C[C@H](NC(=O)[C@H](Cc1ccccc1)NC(=O)CC(NC(=O)c1ccc2ccccc2c1)c1ccccc1)C(=O)[C@@]1(C)CO1` (some centres undefined), the 50% inhibitory concentration (IC50) is 420 nM in assay [4], 700 nM in assay [5] and 190 nM in assay [6]. Moreover, the inhibition in assay [1] was 74.8%.

As to `CC(C)C[C@H](NC(=O)[C@H](Cc1ccccc1)NC(=O)CC(NC(=O)c1ccc(C#N)cc1)c1ccccc1)C(=O)[C@@]1(C)CO1` (some centres undefined), the values for the IC50 in assay [4], in assay [5] and in assay [6] were 410 nM, 610 nM and 360 nM, respectively. This compound had an inhibition in assay [1] of 72%.

For the compound `CC(C)C[C@H](NC(=O)c1cccnc1)C(=O)NC(CC(=O)N[C@@H](CC(C)C)C(=O)[C@@]1(C)CO1)c1ccccc1` (some centres undefined), the inhibition in assay [1] stood at 0.84%.

For the compound `CC(C)C[C@H](NC(=O)[C@H](Cc1ccccc1)NC(=O)CC(NC(=O)c1ccccc1)c1ccccc1)C(=O)[C@@]1(C)CO1` (some centres undefined), the IC50 in assay [4] came to 1680 nM; in assay [5] it was 2690 nM; in assay [6], 440 nM. The inhibition in assay [1] came out at 88.5%.

For the compound `CC(C)C[C@H](NC(=O)CC(NC(=O)[C@H](Cc1ccccc1)NC(=O)c1cccnc1)c1ccccc1)C(=O)[C@@]1(C)CO1` (some centres undefined), in assay [1], the inhibition came to 0.48%.

Regarding `CC(C)C[C@H](NC(=O)[C@H](Cc1ccccc1)NC(=O)CC(NC(=O)c1ccc(F)cc1)c1ccccc1)C(=O)[C@@]1(C)CO1` (some centres undefined), the IC50 in assay [4] amounted to 1550 nM; in assay [5], 2370 nM; in assay [6] it was 380 nM. In assay [1], the inhibition was 87.7%.

Compound `CC(C)C[C@H](NC(=O)c1ccc(F)cc1)C(=O)NC(CC(=O)N[C@@H](CC(C)C)C(=O)[C@@]1(C)CO1)c1ccccc1` (some centres undefined) had an inhibition in assay [1] of 5.46%.

Regarding `CC(C)C[C@H](NC(=O)c1ccccc1)C(=O)NC(CC(=O)N[C@@H](Cc1ccccc1)C(=O)[C@@]1(C)CO1)c1ccccc1` (some centres undefined), in assay [1], the inhibition was 1.56%.

On to `CC(C)C[C@H](NC(=O)[C@H](Cc1ccccc1)NC(=O)C[C@@H](NC(=O)c1ccc(C(F)(F)F)cc1)c1ccccc1)C(=O)[C@@]1(C)CO1`, for which the IC50 in assay [4] amounted to 340 nM; in assay [5], 230 nM; in assay [6] it was 170 nM. In assay [1], this compound had an inhibition of 84.4%.

Turning to `CC(C)C[C@H](NC(=O)[C@H](Cc1ccccc1)NC(=O)C[C@@H](NC(=O)c1ccc2ccccc2c1)c1ccccc1)C(=O)[C@@]1(C)CO1`, the IC50 in assay [4] came to 230 nM; in assay [5] it was 170 nM; in assay [6], 110 nM. The compound also returned an inhibition in assay [1] of 86.1%. For the same compound, the result in assay [2] and in assay [3] was Active.

For the compound `CC(C)C[C@H](NC(=O)[C@H](CCc1ccccc1)NC(=O)CN1CCOCC1)C(=O)N[C@@H](Cc1ccccc1)C(=O)N[C@@H](CC(C)C)C(=O)[C@@]1(C)CO1` [CARFILZOMIB], the figures for the half-maximal inhibitory concentration (IC50) in assay [4] and in assay [5] were 13.2 nM and 21.3 nM, respectively.

In assay [1], `CC(C)C[C@H](NC(=O)c1cnccn1)C(=O)NC(CC(=O)N[C@@H](Cc1ccccc1)C(=O)[C@@]1(C)CO1)c1ccccc1` (some centres undefined) had an inhibition of 8.7%.

For `CC(C)C[C@H](NC(=O)[C@H](Cc1ccccc1)NC(=O)C[C@H](NC(=O)c1ccc2ccccc2c1)c1ccccc1)C(=O)[C@@]1(C)CO1`, the inhibition in assay [1] was 11.8%.

In the case of `CC(C)C[C@H](NC(=O)[C@H](Cc1ccccc1)NC(=O)c1cnccn1)B(O)O` [BORTEZOMIB], the IC50 in assay [4] was 7.96 nM; in assay [5], 10.8 nM.

`CC(C)C[C@H](NC(=O)[C@H](Cc1ccccc1)NC(=O)CC(NC(=O)c1cccs1)c1ccccc1)C(=O)[C@@]1(C)CO1` (some centres undefined) came in with an inhibition in assay [1] of 62.5%. In assay [6], 950 nM corresponded to half-maximal inhibition (IC50).

In assay [1], `COc1ccc(C(=O)N[C@@H](CC(C)C)C(=O)NC(CC(=O)N[C@@H](Cc2ccccc2)C(=O)[C@@]2(C)CO2)c2ccccc2)cc1` (some centres undefined) registered an inhibition of 0.39%.

In assay [1], `CC(C)C[C@H](NC(=O)c1ccc(F)cc1)C(=O)NC(CC(=O)N[C@@H](Cc1ccccc1)C(=O)[C@@]1(C)CO1)c1ccccc1` (some centres undefined) yielded an inhibition of 1.43%.

Consider `CC(C)C[C@H](NC(=O)CC(NC(=O)[C@H](Cc1ccccc1)NC(=O)c1ccccc1)c1ccccc1)C(=O)[C@@]1(C)CO1` (some centres undefined), for which, in assay [1], the inhibition was determined as 0.3%.

As for `CC(C)C[C@H](NC(=O)[C@H](Cc1ccccc1)NC(=O)CC(NC(=O)c1ccc(C(F)(F)F)cc1)c1ccccc1)C(=O)[C@@]1(C)CO1` (some centres undefined), the IC50 in assay [4] was 320 nM; in assay [5], 960 nM; in assay [6] it was 220 nM. Also, in assay [1], the inhibition was 76%.

Compound `CC(C)C[C@H](NC(=O)[C@H](Cc1ccccc1)NC(=O)CC(NC(=O)C1CCOCC1)c1ccccc1)C(=O)[C@@]1(C)CO1` (some centres undefined) registered an inhibition in assay [1] of 69.5%. In assay [6], this compound gave an IC50 of 630 nM.

As to `CC(C)C[C@H](NC(=O)[C@H](Cc1ccccc1)NC(=O)CC(NC(=O)CN1CCOCC1)c1ccccc1)C(=O)[C@@]1(C)CO1` (some centres undefined), in assay [1], the inhibition was 40%.

In assay [1], `CC(C)C[C@H](NC(=O)[C@H](Cc1ccccc1)NC(=O)C[C@H](NC(=O)c1ccc(C(F)(F)F)cc1)c1ccccc1)C(=O)[C@@]1(C)CO1` yielded an inhibition of 25.6%.

As for `COc1ccc(C(=O)N[C@@H](CC(C)C)C(=O)NC(CC(=O)N[C@@H](CC(C)C)C(=O)[C@@]2(C)CO2)c2ccccc2)cc1` (some centres undefined), in assay [1], the inhibition is 0.56%.

Broadly, the inhibition is the change of the read-out against control, counted positive when it falls. High values mean strong suppression, low ones little suppression. What is called IC50 is the point on the concentration scale where inhibition reaches its midpoint. A low value points to higher potency.
